# Test results from PubChem BioAssay.
# Calls of active or inactive are those of the source.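 How the source made its calls, unless noted: active means GFP response above 150% of the DMSO level; inconclusive means fewer than 70 events counted for a yeast strain; inactive means the rest.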
# Key:
# [1] = hit retest on RPL19A-GFP reporter strain – cell-based, S. cerevisiae, flow cytometry, cherry picks, mother/daughter gates, confirmation (AID 2270;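 active means GFP response below 50% of the DMSO control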); conditions: 3 h, at 10 µM, stronger effect = lower value, 100 = same GFP as DMSO wells
# [2] = yeast TOR pathway reporter LAP4-GFP change – cell-based, cherry picks, flow cytometry, mother/daughter gates, confirmation (AID 2271;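 active means GFP response above 150% of the DMSO control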;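 further: ratio of sample to DMSO plate mean so 100% equals DMSO level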); conditions: S. cerevisiae LAP4-GFP strain, 3 h, at 10 µM, stronger effect = higher value, 100 means same as DMSO control
# Outline: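 Material: Alexa Fluor 633-labelled Saccharomyces cerevisiae GFP-fusion strain, single-plex | Amount: Yeast cells seeded at OD600 of 0.2 | Buffer or medium: SC growth medium | Schedule: 3 h exposure, 30 °C | Measured by: HT flow cytometry, GFP fluorescence channel | Evaluation: % GFP response vs DMSO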
# [3] = TOR pathway reporter MEP2-GFP, retest of hits – S. cerevisiae, flow cytometry GFP, cherry picks, confirmation (AID 2272;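 active means GFP response above 150% of the DMSO control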;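 further: ratio of well signal to plate DMSO mean so 100% equals DMSO level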); conditions: S. cerevisiae MEP2-GFP strain, 3 h, at 10 µM, stronger effect = higher value
# [4] = yeast AGP1-GFP fluorescence change, single-dose – cell-based, flow cytometry, S. cerevisiae, cherry picks, confirmation (AID 2273);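 further: median GFP channel fluorescence over the whole cell population gate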; conditions: S. cerevisiae AGP1-GFP strain, 3 h, at 10 µM
# [5] = TOR pathway CIT2 reporter hit retest – S. cerevisiae, GFP fusion, cherry picks, mother/daughter gates, confirmation (AID 2274); conditions: S. cerevisiae CIT2-GFP strain, flow cytometry, 3 h, at 10 µM, stronger effect = higher value
# [6] = measured here: daughter cell gate
# [7] = measured here: mother cell gate
# [8] = measured here: daughter cell gate response
# [9] = measured here: mother cell gate response
Structure (SMILES),GFP response vs DMSO [1],"GFP response vs DMSO [1, 6] [%]","GFP response vs DMSO [1, 7] [%]",GFP response relative to DMSO [2],"GFP response relative to DMSO [2, 8] [%]","GFP response relative to DMSO [2, 9] [%]",GFP response vs DMSO [3],"GFP response, % of DMSO [4]","GFP response, % of DMSO [5]","GFP response, % of DMSO [5, 6] [%]","GFP response, % of DMSO [5, 7] [%]"
COc1cc(C2CC(c3cccnc3)=NN2c2ccc(F)cc2)cc(OC)c1OC (centres undefined),98.2% (inactive),98.4,95.2,95.3% (inactive),94.4,95.4,101% (inactive),102% (inactive),98.6% (inactive),97.6,96
CCCn1c(=O)c(C(=O)Nc2ccccc2C(=O)OC)c(O)c2ccccc21,101% (inactive),99,103,92.6% (inactive),94.1,95.2,97.8% (inactive),103% (inactive),93.9% (inactive),94.8,93.4
CCOC(=O)C1CCCN(c2c(C(=O)c3ccccc3)cnc3ccccc23)C1 (centres undefined),99.3% (inactive),98.8,102,91.9% (inactive),90.7,89.7,97.5% (inactive),101% (inactive),104% (inactive),104,101
CC1(C)CC(=O)C(C(C2=C(O)CC(C)(C)CC2=O)c2cccs2)C(=O)C1 (centres undefined),100% (inactive),103,101,100% (inactive),102,100,97.5% (inactive),94.3% (inactive),101% (inactive),102,99.1
O=S(=O)(c1ccccc1)N1N=C(c2ccccc2)CC1c1ccccc1 (centres undefined),105% (inactive),105,103,97% (inactive),97.5,97.3,112% (inactive),99.4% (inactive),106% (inactive),108,104
N/C(=N\OC(=O)c1cc(Br)ccc1Cl)c1ccccn1,101% (inactive),98.7,97.7,133% (inactive),125,135,110% (inactive),93.2% (inactive),112% (inactive),105,114
Cc1ccc(C)c(NC(=O)c2ccccc2O)c1,98.5% (inactive),97,97.8,108% (inactive),99,112,101% (inactive),97.3% (inactive),93.1% (inactive),95.8,96
O=C1c2cccc3cccc(c23)C(=O)N1c1nncs1,103% (inactive),102,103,91.4% (inactive),94.1,92.1,102% (inactive),99.8% (inactive),96.5% (inactive),94.8,99.8
Cn1ncc2c(O/N=C(\N)c3ccc(C(C)(C)C)cc3)ncnc21,92.7% (inactive),92,87.9,143% (inactive),96.6,162,121% (inactive),106% (inactive),182% (active),114,155
Cc1cc(S(=O)(=O)ON2C(=O)c3ccccc3C2=O)ccc1F,78.2% (inactive),84.3,66.6,153% (active),153,160,108% (inactive),105% (inactive),120% (inactive),84.1,98.7
CC(=O)OCC(=O)[C@@]1(O)CC[C@H]2[C@@H]3CCC4=CC(=O)CC[C@]4(C)[C@H]3C(=O)C[C@@]21C,102% (inactive),100,103,101% (inactive),102,102,100% (inactive),100% (inactive),97.8% (inactive),96.5,97.7
Cc1cc(N)n2ncc(-c3ccccc3)c2n1,95.6% (inactive),95.1,94,106% (inactive),102,106,105% (inactive),89.4% (inactive),101% (inactive),101,98.5
O=C(COC(=O)CCc1nc2ccccc2s1)Nc1nc(-c2ccccc2)cs1,101% (inactive),100,100,96.2% (inactive),98.7,97.2,100% (inactive),101% (inactive),102% (inactive),98.1,103
CCOC(=O)c1cc(S(=O)(=O)N2CCN(C(=O)OCC)CC2)cn1C,101% (inactive),99,101,105% (inactive),100,107,107% (inactive),95.7% (inactive),100% (inactive),99.7,102
